Data taken from ChEMBL document CHEMBL1135609, “Discovery of gamma-lactam hydroxamic acids as selective inhibitors of tumor necrosis factor alpha converting enzyme: design, synthesis, and structure-activity relationships” (J Med Chem, 2002).

How the values were obtained:
[1] = biological target: Matrix metalloproteinase-9 (Homo sapiens, UniProt P14780); test: Affinity towards Matrix metalloprotease-9 (MMP-9)
Interstitial collagenase = biological target: T1, Interstitial collagenase (Homo sapiens, UniProt P03956); test: Affinity towards Matrix metalloprotease-1 (MMP-1)
T1 sequence (P03956 whole entry): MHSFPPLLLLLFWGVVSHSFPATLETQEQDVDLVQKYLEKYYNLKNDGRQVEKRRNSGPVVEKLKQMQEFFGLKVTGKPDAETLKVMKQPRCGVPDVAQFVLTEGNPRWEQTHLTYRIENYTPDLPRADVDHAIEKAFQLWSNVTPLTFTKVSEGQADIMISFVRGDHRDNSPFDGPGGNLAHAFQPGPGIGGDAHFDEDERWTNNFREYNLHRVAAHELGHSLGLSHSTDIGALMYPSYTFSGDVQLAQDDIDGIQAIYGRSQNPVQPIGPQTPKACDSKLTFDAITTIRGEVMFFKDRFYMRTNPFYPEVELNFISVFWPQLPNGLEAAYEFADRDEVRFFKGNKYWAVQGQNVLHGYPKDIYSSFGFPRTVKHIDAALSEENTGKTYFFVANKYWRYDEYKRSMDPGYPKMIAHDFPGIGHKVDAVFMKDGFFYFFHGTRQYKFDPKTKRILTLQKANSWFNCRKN

[2] = biological target: 72 kDa type IV collagenase (Homo sapiens, UniProt P08253); test: Affinity for Matrix metalloprotease-2 (MMP-2)
72 kDa type IV collagenase, sequence (P08253 whole entry, the tested form may be a part): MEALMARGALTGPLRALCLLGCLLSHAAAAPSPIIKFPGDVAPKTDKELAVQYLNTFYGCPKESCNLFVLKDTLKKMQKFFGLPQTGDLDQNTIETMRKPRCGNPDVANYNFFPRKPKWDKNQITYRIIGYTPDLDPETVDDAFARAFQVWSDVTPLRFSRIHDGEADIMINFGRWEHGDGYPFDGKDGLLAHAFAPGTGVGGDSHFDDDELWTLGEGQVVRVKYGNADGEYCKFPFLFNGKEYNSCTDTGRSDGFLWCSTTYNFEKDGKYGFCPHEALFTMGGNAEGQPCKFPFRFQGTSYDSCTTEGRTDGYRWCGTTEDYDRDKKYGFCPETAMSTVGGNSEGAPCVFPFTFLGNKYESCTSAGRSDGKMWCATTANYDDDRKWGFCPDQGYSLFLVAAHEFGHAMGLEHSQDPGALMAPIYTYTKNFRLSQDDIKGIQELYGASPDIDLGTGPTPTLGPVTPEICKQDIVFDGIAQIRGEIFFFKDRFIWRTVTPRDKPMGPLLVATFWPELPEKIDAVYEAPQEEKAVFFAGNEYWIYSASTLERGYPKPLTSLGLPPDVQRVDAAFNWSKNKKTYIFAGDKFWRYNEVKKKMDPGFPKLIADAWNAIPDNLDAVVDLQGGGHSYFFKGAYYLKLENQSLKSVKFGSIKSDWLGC

[3] = biological target: T2, Disintegrin and metalloproteinase domain-containing protein 17 (Sus scrofa, UniProt O77636); test: Inhibitory activity against porcine Tumor necrosis factor alpha converting enzyme.
T2 sequence (O77636 whole entry, the tested form may be a part): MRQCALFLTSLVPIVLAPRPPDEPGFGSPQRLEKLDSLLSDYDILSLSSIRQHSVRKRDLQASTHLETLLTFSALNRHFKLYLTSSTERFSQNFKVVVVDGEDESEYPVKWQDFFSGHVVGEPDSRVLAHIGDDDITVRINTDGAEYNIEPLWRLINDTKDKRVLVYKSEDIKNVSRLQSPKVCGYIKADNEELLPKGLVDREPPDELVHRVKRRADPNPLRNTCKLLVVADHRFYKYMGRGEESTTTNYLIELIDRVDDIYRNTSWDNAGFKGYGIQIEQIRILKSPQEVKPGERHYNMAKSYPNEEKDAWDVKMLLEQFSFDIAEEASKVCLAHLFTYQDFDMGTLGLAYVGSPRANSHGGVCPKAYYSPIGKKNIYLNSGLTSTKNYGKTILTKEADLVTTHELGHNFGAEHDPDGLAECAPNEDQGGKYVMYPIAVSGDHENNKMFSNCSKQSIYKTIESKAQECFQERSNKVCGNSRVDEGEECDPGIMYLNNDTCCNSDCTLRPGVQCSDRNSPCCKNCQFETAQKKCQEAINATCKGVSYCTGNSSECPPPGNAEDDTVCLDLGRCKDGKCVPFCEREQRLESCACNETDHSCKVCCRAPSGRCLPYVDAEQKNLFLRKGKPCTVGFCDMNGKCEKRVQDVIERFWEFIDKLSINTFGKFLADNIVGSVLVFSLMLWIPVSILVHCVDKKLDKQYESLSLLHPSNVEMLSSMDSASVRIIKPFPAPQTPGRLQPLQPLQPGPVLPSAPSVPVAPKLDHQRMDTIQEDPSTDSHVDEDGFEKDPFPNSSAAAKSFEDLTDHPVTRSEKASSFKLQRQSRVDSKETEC

[4] = biological target: Matrix metalloproteinase-14 (Homo sapiens, UniProt P50281); test: Affinity for Matrix metalloprotease-14 (MMP-14)
[5] = biological target: T2, Disintegrin and metalloproteinase domain-containing protein 17; test: Affinity for Tumor necrosis factor alpha converting enzyme (TACE)
[6] = biological target: Matrix metalloproteinase-16 (Homo sapiens, UniProt P51512); test: Affinity for Matrix metalloprotease-16 (MMP-16)
Matrix metalloproteinase-16, sequence (P51512 whole entry): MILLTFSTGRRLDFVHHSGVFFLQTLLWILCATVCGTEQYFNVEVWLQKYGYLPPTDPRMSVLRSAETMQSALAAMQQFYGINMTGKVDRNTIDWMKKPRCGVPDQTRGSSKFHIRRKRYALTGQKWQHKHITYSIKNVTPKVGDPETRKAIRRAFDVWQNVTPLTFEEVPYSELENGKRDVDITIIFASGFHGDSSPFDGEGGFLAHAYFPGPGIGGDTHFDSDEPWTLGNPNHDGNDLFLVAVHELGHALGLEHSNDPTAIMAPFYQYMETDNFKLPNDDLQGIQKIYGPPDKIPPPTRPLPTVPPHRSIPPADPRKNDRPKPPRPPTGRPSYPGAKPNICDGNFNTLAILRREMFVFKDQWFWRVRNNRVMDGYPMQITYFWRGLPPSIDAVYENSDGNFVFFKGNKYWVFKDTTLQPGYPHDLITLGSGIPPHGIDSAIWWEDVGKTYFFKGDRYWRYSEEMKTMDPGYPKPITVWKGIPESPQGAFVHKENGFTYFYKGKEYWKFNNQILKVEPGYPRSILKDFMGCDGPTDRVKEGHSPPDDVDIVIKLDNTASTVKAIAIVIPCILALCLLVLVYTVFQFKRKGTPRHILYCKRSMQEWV

[7] = (§1) The compound was administered intravenously at a dose of 4 mg/Kg for determination of volume of distribution at steady state; assay type: ADME, organism-based; conditions: rat, in vivo, iv, read-out: Vss
Method in brief: (§2)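 Sprague Dawley rats and Beagle dogs were dosed in cassette fashion, iv at 4 mg/kg or orally at 8 mg/kg. Plasma samples were analysed by LC–MS–MS. The iv arm gave clearance, volume of distribution at steady state, terminal half-life and AUC. The oral arm gave tmax and bioavailability. Two animals were used per dosing group.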

[8] = (§3) Bioavailability (dose 8 mg/kg p.o.); assay type: ADME, organism-based; conditions: rat, in vivo, po; method in brief: as §2
[9] = as §1; assay type: ADME, organism-based, Canis lupus familiaris; conditions: dog, in vivo, iv, read-out: Vss; method in brief: as §2
[10] = (§4) The compound was administered intravenously at a dose of 4 mg/Kg for determination of systemic clearance; assay type: ADME, organism-based, Canis lupus familiaris; conditions: dog, in vivo, iv; method in brief: as §2
Neutrophil collagenase = Neutrophil collagenase (Homo sapiens, UniProt P22894); test: Affinity for Matrix metalloprotease-8 (MMP-8)
Matrilysin = biological target: T3, Matrilysin (Homo sapiens, UniProt P09237); test: Affinity for Matrix metalloprotease-7 (MMP-7)
T3 sequence (P09237 whole entry): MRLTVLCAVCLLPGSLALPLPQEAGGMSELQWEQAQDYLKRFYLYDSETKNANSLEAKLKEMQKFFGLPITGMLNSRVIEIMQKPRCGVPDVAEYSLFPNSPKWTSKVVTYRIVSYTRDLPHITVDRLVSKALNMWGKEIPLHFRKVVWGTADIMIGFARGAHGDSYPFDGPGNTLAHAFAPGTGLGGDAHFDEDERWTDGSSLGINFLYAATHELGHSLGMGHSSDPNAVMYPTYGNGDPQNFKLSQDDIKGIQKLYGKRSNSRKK

Collagenase 3 = Collagenase 3 (Homo sapiens, UniProt P45452); test: Affinity for Matrix metalloprotease-13 (MMP-13)
[11] = as §3; assay type: ADME, organism-based, Canis lupus familiaris; conditions: dog, in vivo, po; method in brief: as §2
[12] = biological target: Matrix metalloproteinase-15 (Homo sapiens, UniProt P51511); test: Affinity for Matrix metalloprotease-15 (MMP-15)
Matrix metalloproteinase-15, sequence (P51511 whole entry): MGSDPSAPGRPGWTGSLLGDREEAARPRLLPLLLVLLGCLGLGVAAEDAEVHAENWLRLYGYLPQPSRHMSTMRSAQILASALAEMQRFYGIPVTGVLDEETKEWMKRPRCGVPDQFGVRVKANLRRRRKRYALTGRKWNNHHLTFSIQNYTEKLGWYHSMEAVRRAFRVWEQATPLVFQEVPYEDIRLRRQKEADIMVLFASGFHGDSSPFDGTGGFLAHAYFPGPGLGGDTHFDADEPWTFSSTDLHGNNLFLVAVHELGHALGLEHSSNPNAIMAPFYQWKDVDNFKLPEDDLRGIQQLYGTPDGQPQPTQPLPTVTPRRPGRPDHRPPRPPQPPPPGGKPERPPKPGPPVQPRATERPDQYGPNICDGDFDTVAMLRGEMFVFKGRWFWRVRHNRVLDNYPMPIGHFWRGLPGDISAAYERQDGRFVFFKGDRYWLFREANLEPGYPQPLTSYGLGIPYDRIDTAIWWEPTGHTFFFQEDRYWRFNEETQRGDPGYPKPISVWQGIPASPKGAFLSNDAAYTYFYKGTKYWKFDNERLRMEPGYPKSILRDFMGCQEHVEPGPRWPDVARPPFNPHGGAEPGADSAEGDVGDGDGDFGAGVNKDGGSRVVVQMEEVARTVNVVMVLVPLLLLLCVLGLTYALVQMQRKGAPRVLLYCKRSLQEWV

Stromelysin-1 = Stromelysin-1 (Homo sapiens, UniProt P08254); test: Affinity for Matrix metalloprotease-3 (MMP-3)
Stromelysin-1, sequence (P08254 whole entry, the tested form may be a part): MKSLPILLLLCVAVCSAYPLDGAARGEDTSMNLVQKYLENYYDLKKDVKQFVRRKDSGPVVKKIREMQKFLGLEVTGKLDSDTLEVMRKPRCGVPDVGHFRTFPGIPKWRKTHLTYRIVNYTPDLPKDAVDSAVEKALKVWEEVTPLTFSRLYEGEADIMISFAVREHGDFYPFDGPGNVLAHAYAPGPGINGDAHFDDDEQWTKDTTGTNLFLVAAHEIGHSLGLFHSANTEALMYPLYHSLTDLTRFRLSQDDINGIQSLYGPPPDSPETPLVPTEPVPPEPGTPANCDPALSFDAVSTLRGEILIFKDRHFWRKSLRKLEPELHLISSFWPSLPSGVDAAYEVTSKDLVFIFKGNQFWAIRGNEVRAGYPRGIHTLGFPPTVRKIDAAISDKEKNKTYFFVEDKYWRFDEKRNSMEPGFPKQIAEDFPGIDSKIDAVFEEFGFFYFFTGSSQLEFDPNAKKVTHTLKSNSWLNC

[13] = biological target: Disintegrin and metalloproteinase domain-containing protein 17 (Homo sapiens, UniProt P78536); test: Inhibition of Tumor necrosis factor alpha secretion in LPS-stimulated human whole blood assay; assay type: functional, tissue-based
Disintegrin and metalloproteinase domain-containing protein 17 (Homo sapiens, UniProt P78536), sequence (P78536 whole entry, the tested form may be a part): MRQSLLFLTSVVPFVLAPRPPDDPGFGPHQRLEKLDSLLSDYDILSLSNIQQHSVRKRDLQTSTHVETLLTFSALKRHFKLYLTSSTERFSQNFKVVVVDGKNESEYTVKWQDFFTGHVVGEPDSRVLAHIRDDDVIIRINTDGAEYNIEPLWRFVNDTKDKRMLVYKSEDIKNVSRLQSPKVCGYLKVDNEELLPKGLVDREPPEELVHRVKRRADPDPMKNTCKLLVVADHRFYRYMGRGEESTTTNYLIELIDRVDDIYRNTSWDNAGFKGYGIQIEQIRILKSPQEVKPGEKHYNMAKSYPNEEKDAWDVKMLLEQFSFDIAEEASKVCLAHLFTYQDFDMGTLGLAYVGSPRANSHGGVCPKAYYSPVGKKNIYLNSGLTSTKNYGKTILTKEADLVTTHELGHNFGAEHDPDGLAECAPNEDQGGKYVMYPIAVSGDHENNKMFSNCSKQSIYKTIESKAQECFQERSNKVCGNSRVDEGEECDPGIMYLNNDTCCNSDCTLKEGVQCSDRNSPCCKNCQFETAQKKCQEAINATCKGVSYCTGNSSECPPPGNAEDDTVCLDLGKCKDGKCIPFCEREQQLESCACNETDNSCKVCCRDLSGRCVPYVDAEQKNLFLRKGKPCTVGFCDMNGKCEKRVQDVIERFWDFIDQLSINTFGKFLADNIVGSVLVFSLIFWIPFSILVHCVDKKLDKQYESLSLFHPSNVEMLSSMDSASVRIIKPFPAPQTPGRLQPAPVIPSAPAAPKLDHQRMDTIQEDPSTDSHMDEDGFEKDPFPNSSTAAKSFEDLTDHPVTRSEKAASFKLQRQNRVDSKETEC

Rattus norvegicus [14] = test: (§5) The compound was administered intravenously at a dose of 4 mg/Kg for determination area under curve; assay type: functional, organism-based; method in brief: as §2
Canis familiaris [15] = test: as §5; assay type: functional, organism-based; conditions: Canis lupus familiaris; method in brief: as §2
Rattus norvegicus [16] = test: (§6) The compound was administered orally at a dose of 8 mg/Kg for determination of t max; assay type: functional, organism-based; method in brief: as §2
Canis familiaris [17] = test: as §6; assay type: functional, organism-based; conditions: Canis lupus familiaris; method in brief: as §2
Rattus norvegicus [18] = test: as §4; assay type: functional, organism-based; method in brief: as §2
Rattus norvegicus [19] = test: (§7) The compound was administered intravenously at a dose of 4 mg/Kg for determination of terminal half life; assay type: functional, organism-based
Method in brief: (§8)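 Cassette dosing in Sprague Dawley rats and Beagle dogs, given intravenously at 4 mg/kg. Plasma samples were analysed by LC–MS–MS, and terminal half-life was derived from the plasma profile. Two animals per dosing group.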

Canis familiaris [20] = test: as §7; assay type: functional, organism-based; conditions: Canis lupus familiaris; method in brief: as §8

Matrix metalloproteinase-9, sequence (P14780 whole entry): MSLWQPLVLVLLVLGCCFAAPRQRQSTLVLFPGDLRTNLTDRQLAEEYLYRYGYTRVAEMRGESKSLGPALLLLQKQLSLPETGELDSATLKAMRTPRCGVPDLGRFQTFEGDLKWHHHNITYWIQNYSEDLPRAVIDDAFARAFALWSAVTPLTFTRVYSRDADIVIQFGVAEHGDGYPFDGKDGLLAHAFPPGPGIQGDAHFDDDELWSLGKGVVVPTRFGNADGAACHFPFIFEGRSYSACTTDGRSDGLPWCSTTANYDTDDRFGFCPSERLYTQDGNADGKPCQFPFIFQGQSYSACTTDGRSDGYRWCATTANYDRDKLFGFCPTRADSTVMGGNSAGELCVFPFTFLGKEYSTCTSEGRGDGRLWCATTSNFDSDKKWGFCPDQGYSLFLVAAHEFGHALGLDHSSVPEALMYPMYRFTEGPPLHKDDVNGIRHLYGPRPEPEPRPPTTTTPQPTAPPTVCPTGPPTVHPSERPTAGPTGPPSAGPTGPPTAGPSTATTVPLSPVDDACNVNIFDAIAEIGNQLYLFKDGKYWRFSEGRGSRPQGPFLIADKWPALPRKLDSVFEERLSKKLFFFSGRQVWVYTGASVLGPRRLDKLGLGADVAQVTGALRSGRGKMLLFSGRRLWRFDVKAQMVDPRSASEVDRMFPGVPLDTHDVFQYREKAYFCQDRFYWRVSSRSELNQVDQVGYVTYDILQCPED

| SMILES | Ki [1] [nM] | Ki (Interstitial collagenase) [nM] | Ki [2] [nM] | IC50 [3] [nM] | further results |
| --- | --- | --- | --- | --- | --- |
| C[C@H](C(=O)NO)N1CC[C@@](C)(c2ccc(OCc3cc(C(F)(F)F)cc(C(F)(F)F)c3)cc2)C1=O | > 2000 | > 5000 | > 3000 | 2 | – |
| Cc1cncc(C)c1COc1ccc([C@]2(C)CCN([C@H](C)C(=O)NO)C2=O)cc1 (stereo in doubt; 5q) | – | – | – | 3 | IC50 [13]: 6600 nM |
| C=CCOc1ccc([C@]2(C)CCN([C@H](C)C(=O)NO)C2=O)cc1 | 11 | 335 | 14 | 97 | – |
| C[C@H](C(=O)NO)N1CC[C@@](C)(c2ccc(OC(C)(C)C)cc2)C1=O | – | – | – | > 10000 | – |
| C[C@H](C(=O)NO)N1CC[C@@](C)(c2ccc(Oc3ccccc3)cc2)C1=O | < 2.1 | 143 | < 2.8 | 185 | – |
| C[C@H](C(=O)NO)N1CC[C@@](C)(c2ccc(OCc3ccnc4ccccc34)cc2)C1=O | – | – | – | 1.8 | IC50 [13]: 2250 nM |
| Cc1cc(COc2ccc([C@]3(C)CCN([C@H](C)C(=O)NO)C3=O)cc2)c2ccccc2n1 (stereo in doubt; 5s) | – | – | – | 1 | – |
| C[C@H](C(=O)NO)N1CC[C@@](C)(c2ccc(OCc3ccccc3[N+](=O)[O-])cc2)C1=O | 66 | > 5000 | 35 | 4 | – |
| Cc1cncc(C)c1COc1ccc([C@]2(C)CCN([C@H](C)C(=O)NO)C2=O)cc1 (stereo in doubt; 5p) | – | – | – | 16 | IC50 [13]: 8100 nM |
| Cc1cc(COc2ccc([C@]3(C)CCN([C@H](C)C(=O)NO)C3=O)cc2)c2ccccc2n1 (stereo in doubt) [listing 2 of 2 here] | – | – | – | – | AUC (Rattus norvegicus [14]): 1810 ng·h/mL; AUC (Canis familiaris [15]): 4430 ng·h/mL; Tmax (Rattus norvegicus [16]): 0.38 h; Tmax (Canis familiaris [17]): 0.38 h; CL (mL.min-1.kg-1) (Rattus norvegicus [18]): 35; T1/2 (Rattus norvegicus [19]): 11.8 h; T1/2 (Canis familiaris [20]): 7.1 h |
| C[C@H](C(=O)NO)N1CC[C@@](C)(c2ccc(OCc3ccncc3)cc2)C1=O | – | – | – | 21 | IC50 [13]: 5900 nM |

The next lines start with results.

| Ki [1] [nM] | Ki (Interstitial collagenase) [nM] | Ki [2] [nM] | SMILES | IC50 [3] [nM] | further results |
| --- | --- | --- | --- | --- | --- |
| 242 | 221 | 108 | C[C@H](C(=O)NO)N1CC[C@@](C)(c2ccccc2)C1=O | 2200 | – |
| 10300 | 30000 | 2050 | Cc1cc(COc2ccc([C@]3(C)CCN([C@H](C)C(=O)NO)C3=O)cc2)c2ccccc2n1 (stereo in doubt) [listing 1 of 2 here] | – | Ki [4]: 15900 nM; Ki [5]: 0.56 nM; Ki [6]: 1600 nM; Vd [7]: 2 L/kg; bioavailability [8]: 41%; Vd [9]: 0.93 L/kg; clearance [10]: 15.7 mL/min/kg; Ki (Neutrophil collagenase): 257 nM; Ki (Matrilysin): 259 nM; Ki (Collagenase 3): 1420 nM; bioavailability [11]: 32%; Ki [12]: 4000 nM; Ki (Stromelysin-1): 141 nM |
| > 2000 | > 5000 | > 3000 | COc1cc(COc2ccc([C@]3(C)CCN([C@H](C)C(=O)NO)C3=O)cc2)cc(OC)c1 | 7 | – |
| 9 | 92 | 4.8 | COc1ccc([C@]2(C)CCN([C@H](C)C(=O)NO)C2=O)cc1 | 887 | – |
| 40 | > 5000 | 11 | C[C@H](C(=O)NO)N1CC[C@@](C)(c2ccc(OCc3ccc([N+](=O)[O-])cc3)cc2)C1=O | 6 | – |
| 35 | 2290 | 82 | C[C@H](C(=O)NO)N1CC[C@@](C)(c2ccc(-c3ccccc3)cc2)C1=O | 13000 | – |
| 39 | > 5000 | 38 | C[C@H](C(=O)NO)N1CC[C@@](C)(c2ccc(OCc3cccc([N+](=O)[O-])c3)cc2)C1=O | 6 | – |
| 1630 | 4750 | 5810 | Cc1cc(C)cc(COc2ccc([C@]3(C)CCN([C@H](C)C(=O)NO)C3=O)cc2)c1 | 4 | – |
| 29 | > 5000 | 19 | C[C@H](C(=O)NO)N1CC[C@@](C)(c2ccc(OCc3ccccc3)cc2)C1=O | 4 | – |
| 586 | 4000 | 701 | CC(C)Cc1ccc([C@]2(C)CCN([C@H](C)C(=O)NO)C2=O)cc1 | 1000 | – |
